Data from ChEMBL document CHEMBL1156058, “Discovery of disubstituted phenanthrene imidazoles as potent, selective and orally active mPGES-1 inhibitors” (Bioorg Med Chem Lett, 2009).
pIC50: −log10 of the molar value. The source made the active and inactive calls. The calls are words filed in the database; no cut-off is given here.

Experiments:
[1] = test system: Blood; assay: Inhibition of PGE2 production in LPS-stimulated human whole blood; type: functional, tissue-based
[2] = Metabolic stability in rat liver hepatocytes assessed as compound remaining after 2 hrs; type: ADME, cell-based, Hepatocyte; conditions: read-out: Stability
Method in brief: (§1)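 Compound incubated with hepatocytes (rat or human) for 2 h at 37 °C; read-out is % parent compound remaining; values are means of at least two experiments.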

[3] = target: T1, Thromboxane-A synthase (Homo sapiens, UniProt P24557); assay: Inhibition of TX synthase
T1 sequence (P24557 whole entry): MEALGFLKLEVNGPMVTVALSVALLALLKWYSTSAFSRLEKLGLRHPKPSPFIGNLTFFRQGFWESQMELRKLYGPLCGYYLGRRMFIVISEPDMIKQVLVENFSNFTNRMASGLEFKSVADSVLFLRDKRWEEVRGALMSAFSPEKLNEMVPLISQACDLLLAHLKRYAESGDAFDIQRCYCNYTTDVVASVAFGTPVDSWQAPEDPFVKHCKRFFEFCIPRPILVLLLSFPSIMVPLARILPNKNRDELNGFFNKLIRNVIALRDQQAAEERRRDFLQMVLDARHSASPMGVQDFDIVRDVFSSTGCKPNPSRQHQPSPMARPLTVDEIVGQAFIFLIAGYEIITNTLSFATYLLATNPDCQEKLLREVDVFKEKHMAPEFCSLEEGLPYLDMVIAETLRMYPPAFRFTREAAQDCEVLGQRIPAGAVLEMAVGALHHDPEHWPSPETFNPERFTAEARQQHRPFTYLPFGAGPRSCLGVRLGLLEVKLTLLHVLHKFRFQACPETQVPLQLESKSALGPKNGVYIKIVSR

[4] = test system: Blood; assay: Inhibition of PGI2 production in LPS-stimulated human whole blood; type: functional, tissue-based
[5] = test system: Blood; assay: Inhibition of PGD2 production in LPS-stimulated human whole blood; type: functional, tissue-based
[6] = test system: A549; assay: Inhibition of PGF2alpha production in human A549 cells in presence of 50% fetal bovine serum; type: functional, cell-based
[7] = Metabolic stability in human liver hepatocytes assessed as compound remaining after 2 hrs; type: ADME, cell-based, Hepatocyte; conditions: read-out: Stability; method in brief: as §1
[8] = test system: Cavia porcellus; assay: Analgesic activity against LPS-induced thermal hyperalgesia in po dosed Hartley guinea pig assessed as decrease in paw withdrawal latency administered 1 hr before LPS challenge measured after […]; type: functional
[9] = test system: Blood; assay: Inhibition of TXB2 production in LPS-stimulated human whole blood; type: functional, tissue-based
[10] = target: Prostaglandin E synthase 2 (Homo sapiens, UniProt Q9H7Z7); assay: Inhibition of human PGES2
[11] = Inhibition of PGES1 in guinea pig whole blood; type: tissue-based; conditions: Cavia porcellus
[12] = Half life in rat at 5 mg/kg, iv administered as single dose; type: ADME, organism-based; set-up: dose 5 mg/kg, route intravenous; conditions: in vivo
[13] = target: T2, Prostaglandin E synthase (Homo sapiens, UniProt O14684); assay: Displacement of [3H]PGH2 from human recombinant PGES1 expressed in CHOK1 cells; type: cell-based, CHO-K1
T2 sequence (O14684 whole entry): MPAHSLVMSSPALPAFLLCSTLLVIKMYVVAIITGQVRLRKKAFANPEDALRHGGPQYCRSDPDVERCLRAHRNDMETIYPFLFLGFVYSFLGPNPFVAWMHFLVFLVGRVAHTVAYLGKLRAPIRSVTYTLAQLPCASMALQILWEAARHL

[14] = Tmax in rat at 20 mg/kg; type: ADME, organism-based; set-up: dose 20 mg/kg; conditions: in vivo
[15] = test system: Blood; assay: Inhibition of TXA2 production in human whole blood; type: functional, tissue-based
[16] = Oral bioavailability in rat at 20 mg/kg administered as single dose; type: ADME, organism-based; conditions: in vivo
[17] = target: T2, Prostaglandin E synthase; assay: Inhibition of mPGES1 in IL-1-beta-stimulated human A549 cells assessed as blockade of PGH2 to PGE2 conversion in presence of 50% fetal bovine serum; type: cell-based
[18] = Half life in monkey; type: ADME, organism-based, Macaca mulatta; conditions: rhesus monkey, in vivo

Prostaglandin E synthase 2, sequence (Q9H7Z7 whole entry): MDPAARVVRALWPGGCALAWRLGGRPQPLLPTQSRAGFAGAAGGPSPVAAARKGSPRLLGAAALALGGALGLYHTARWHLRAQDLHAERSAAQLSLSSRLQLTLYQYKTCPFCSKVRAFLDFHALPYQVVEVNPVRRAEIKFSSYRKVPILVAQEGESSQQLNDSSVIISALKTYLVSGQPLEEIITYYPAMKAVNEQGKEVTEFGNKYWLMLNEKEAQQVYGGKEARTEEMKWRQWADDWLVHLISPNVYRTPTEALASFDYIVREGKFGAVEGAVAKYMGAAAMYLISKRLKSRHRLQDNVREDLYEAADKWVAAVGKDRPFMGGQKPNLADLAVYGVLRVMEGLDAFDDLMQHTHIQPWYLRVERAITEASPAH

| SMILES | pIC50 [1] | pIC50 [13] | half-life [12] [h] | also measured |
| --- | --- | --- | --- | --- |
| CC(C)(O)C#Cc1ccc2c(c1)c1cc(Cl)ccc1c1nc(-c3c(C#N)cccc3C#N)[nH]c21 | 6.70 |  | 20 | remaining at 2 h [2]: 97%; pIC50 [3]: 6.10; Activity [4]: inactive; Activity [5]: inactive; pIC50 [6]: < 4.40; remaining at 2 h [7]: 97%; ED50 [8]: 30 mg/kg; pIC50 [9]: < 4.40; pIC50 [10]: < 4.52; pIC50 [11]: 7.00 |
| CC(C)(O)Cc1ccc2c(c1)c1cc(Cl)ccc1c1nc(-c3c(C#N)cccc3C#N)[nH]c21 | 6.60 | 8.70 | 8.4 | Tmax [14]: 1 h |
| N#CCCCOc1ccc2c(c1)c1cc(Cl)ccc1c1nc(-c3c(C#N)cccc3C#N)[nH]c21 | 6.42 |  |  |  |
| CC(C)(O)Cc1ccc2c(c1)c1cc(OCCC3CC3)ccc1c1[nH]c(-c3c(C#N)cc(F)cc3C#N)nc21 |  |  | 2.3 | remaining at 2 h [2]: 68%; bioavailability [16]: 68%; pIC50 [3]: 4.52; remaining at 2 h [7]: 81%; pIC50 [10]: < 4.52 |
| CC(=O)c1ccc2c(c1)c1cc(C(C)=O)ccc1c1[nH]c(-c3c(F)cccc3Cl)nc21 |  | 6.91 |  | pIC50 [17]: < 4.30 |
| CC(C)(O)Cc1ccc2c(c1)c1cc(OCC3CC3)ccc1c1nc(-c3c(C#N)cccc3C#N)[nH]c21 | 6.46 | 8.52 | 5.5 | bioavailability [16]: 36%; remaining at 2 h [7]: > 99% |
| N#Cc1cccc(C#N)c1-c1nc2c3ccc(Cl)cc3c3cc(C#Cc4cccnc4)ccc3c2[nH]1 | 6.28 |  |  |  |
| CC(C)(O)CCc1ccc2c(c1)c1cc(Cl)ccc1c1nc(-c3c(C#N)cccc3C#N)[nH]c21 | 6.70 |  | 14 |  |
| CC(C)(O)Cc1ccc2c(c1)c1cc(OCCC3CC3)ccc1c1nc(-c3c(C#N)cccc3C#N)[nH]c21 | 6.66 | 9.05 | 1.6 | bioavailability [16]: 76% |
| N#Cc1cccc(C#N)c1-c1nc2c3ccc(Cl)cc3c3cc(C#CC4(O)CCCC4)ccc3c2[nH]1 | 6.59 |  |  |  |
| CC(C)(O)Cc1ccc2c(c1)c1cc(OCCCC(F)(F)F)ccc1c1nc(-c3c(C#N)cccc3C#N)[nH]c21 | 6.60 | 9.00 | 3.3 | remaining at 2 h [2]: 92%; bioavailability [16]: 85%; remaining at 2 h [7]: 98% |
| CC(C)(O)c1ccc2c(c1)c1cc(Cl)ccc1c1nc(-c3c(C#N)cccc3C#N)[nH]c21 | 5.85 |  |  |  |
| N#Cc1cccc(C#N)c1-c1nc2c3ccc(Cl)cc3c3ccccc3c2[nH]1 |  |  | 1.5 | half-life [18]: 1.3 h; pIC50 [6]: < 4.40; remaining at 2 h [7]: 90%; ED50 [8]: 100 mg/kg; pIC50 [10]: < 4.52; pIC50 [11]: 7.00 |

The next lines start with results.

| pIC50 [1] | pIC50 [13] | SMILES | half-life [12] [h] | also measured |
| --- | --- | --- | --- | --- |
| 6.85 |  | CC(C)(O)Cc1ccc2c(c1)c1cc(OCCC3CC3)ccc1c1nc(-c3c(C#N)cc(F)cc3C#N)[nH]c21 |  | Activity [15]: inactive; Activity [4]: inactive; Activity [5]: inactive; pIC50 [6]: < 4.40; ED50 [8]: 14 mg/kg; pIC50 [9]: < 4.40 |
| 6.82 |  | CC(C)CCOc1ccc2c(c1)c1cc(CC(C)(C)O)ccc1c1[nH]c(-c3c(C#N)cccc3C#N)nc21 | 4.8 | remaining at 2 h [2]: 8%; bioavailability [16]: 46%; remaining at 2 h [7]: 30% |
| 6.54 | 8.52 | CC(C)COc1ccc2c(c1)c1cc(CC(C)(C)O)ccc1c1nc(-c3c(C#N)cccc3C#N)[nH]c21 | 1.3 | bioavailability [16]: 30% |
| 6.39 |  | CS(=O)(=O)c1ccc(-c2ccc3c(c2)c2cc(Cl)ccc2c2nc(-c4c(C#N)cccc4C#N)[nH]c32)cc1 |  |  |
| 6.41 |  | N#Cc1cccc(C#N)c1-c1nc2c3ccc(Cl)cc3c3cc(C#Cc4ccncc4)ccc3c2[nH]1 |  |  |
| < 5.00 |  | CS(=O)(=O)c1ccc2c(c1)c1cc(Cl)ccc1c1nc(-c3c(C#N)cccc3C#N)[nH]c21 |  |  |
| 6.43 | 9.00 | CCc1ccc2c(c1)c1cc(C#CC(C)(C)O)ccc1c1[nH]c(-c3c(C#N)cccc3C#N)nc21 | 7 |  |
| 5.96 |  | COCC#Cc1ccc2c(c1)c1cc(Cl)ccc1c1nc(-c3c(C#N)cccc3C#N)[nH]c21 |  |  |
| 7.12 | 9.00 | CC(C)(O)C#Cc1ccc2c(c1)c1cc(C#CC3CC3)ccc1c1nc(-c3c(C#N)cccc3C#N)[nH]c21 | 40 |  |
| 6.42 |  | N#Cc1cccc(C#N)c1-c1nc2c3ccc(Cl)cc3c3cc(OCCn4cccc4)ccc3c2[nH]1 |  |  |
